Test results from ChEMBL document CHEMBL1938372, “Design and synthesis of conformationally constrained inhibitors of non-nucleoside reverse transcriptase” (J Med Chem, 2011).
In brackets after ≈: the same amount, converted by molar mass. Activity calls are given as the source filed them. The rule behind the calls is not given here.

Columns and labels:
[1] = target: Human immunodeficiency virus type 1 reverse transcriptase (Human immunodeficiency virus 1, UniProt Q72547, K103N); experiment: Inhibition of Human immunodeficiency virus reverse transcriptase K103N mutant by SPA assay
Summary of the method: (§1)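 Recombinant HIV-1 RT polymerase scintillation proximity assay run with mutant enzyme, reported as Ki (nM). Values are geometric means of at least two determinations, each within 2-fold of the mean; SEM is given where there were ≥3 determinations.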

[2] = tested on: Human immunodeficiency virus; experiment: Antiviral activity against Human immunodeficiency virus expressing wild type reverse transcriptase infected in human MT4 cells by p24 antigen assay in the presence of 10% FBS; assay type: functional; conditions: Human immunodeficiency virus 1, MT4; read-out: CIC95
Summary of the method: (§2)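 MT-4 human T-lymphoid cells in RPMI 1640 with either 10% FBS or 50% NHS; CIC95 taken as the concentration inhibiting virus spread/replication by >95%. Geometric mean of at least two determinations, individual values within 2-fold; SEM given when ≥3 determinations.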

[3] = target: Human immunodeficiency virus type 1 reverse transcriptase (Human immunodeficiency virus 1, UniProt Q72547, Y181C); experiment: Inhibition of Human immunodeficiency virus reverse transcriptase Y181C mutant by SPA assay; summary of the method: as §1
MT4 = experiment: Cytotoxicity against human MT4 cells up to 8.3 uM; assay type: cell-based
Summary of the method: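 MT-4 cells in RPMI 1640 with 10% FBS or 50% NHS, run alongside the antiviral CIC95 assay; cytotoxicity checked up to the assay upper limit of 8.3 μM.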

[4] = Inhibition of Human immunodeficiency virus reverse transcriptase by SPA assay
Rattus norvegicus = experiment: Dose normalised AUC in Sprague-Dawley rat at 10 mg/kg, po by LC-MS analysis; assay type: ADME, organism-based; design: dose 10 mg/kg, route oral; conditions: in vivo
Summary of the method: (§3)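 PK in Sprague-Dawley rats (iv solution in DMSO via an indwelling jugular cannula, or oral suspension in aqueous methylcellulose/Methocel) and beagle dogs (iv and oral given crossover, same vehicles). Plasma levels by LC-MS. F from oral versus iv dose-normalized AUC. Average of at least two animals; rat values within 25% of the mean.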

[5] = Plasma clearance in Sprague-Dawley rat at 10 mg/kg, po and 2 mg/kg, iv; assay type: ADME, organism-based; summary of the method: as §3
[6] = Plasma clearance in Beagle dog at 0.125 mg/kg, iv; assay type: ADME, organism-based, Canis lupus familiaris; design: dose 0.125 mg/kg, route intravenous; summary of the method: as §3
[7] = Volume of distribution in Beagle dog at 0.125 mg/kg, iv; assay type: ADME, organism-based, Canis lupus familiaris; design: dose 0.125 mg/kg, route intravenous; conditions: in vivo; summary of the method: as §3
[8] = Bioavailability in Sprague-Dawley rat at 10 mg/kg, po and 2 mg/kg, iv; assay type: ADME, organism-based; conditions: in vivo; summary of the method: as §3
[9] = Half life in Beagle dog at 0.125 mg/kg, iv; assay type: ADME, organism-based, Canis lupus familiaris; design: dose 0.125 mg/kg, route intravenous; conditions: in vivo; summary of the method: as §3
[10] = Volume of distribution in Sprague-Dawley rat at 10 mg/kg, po and 2 mg/kg, iv; assay type: ADME, organism-based; conditions: in vivo; summary of the method: as §3
[11] = Half life in Sprague-Dawley rat at 10 mg/kg, po and 2 mg/kg, iv; assay type: ADME, organism-based; conditions: in vivo; summary of the method: as §3
[12] = tested on: Human immunodeficiency virus; experiment: Antiviral activity against Human immunodeficiency virus expressing reverse transcriptase K103N mutant infected in human MT4 cells by p24 antigen assay in the presence of 10% FBS; assay type: functional; conditions: Human immunodeficiency virus 1, MT4; read-out: CIC95
Summary of the method: (§4)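 Antiviral spread assay in MT-4 human T-lymphoid cells kept in RPMI 1640 with 10% FBS. Value is the CIC95, the concentration inhibiting virus replication by >95%. Reported as the geometric mean of at least two determinations, all within 2-fold of the mean. Cytotoxicity was checked up to the assay upper limit of 8.3 μM.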

[13] = tested on: Human immunodeficiency virus; experiment: Antiviral activity against Human immunodeficiency virus expressing wild type reverse transcriptase infected in human MT4 cells by p24 antigen assay in the presence of 50% normal human serum; assay type: functional; conditions: Human immunodeficiency virus 1, MT4; read-out: CIC95; summary of the method: as §2
[14] = tested on: Human immunodeficiency virus; experiment: Antiviral activity against Human immunodeficiency virus expressing reverse transcriptase Y181C mutant infected in human MT4 cells by p24 antigen assay in the presence of 10% FBS; assay type: functional; conditions: Human immunodeficiency virus 1, MT4; read-out: CIC95; summary of the method: as §4
[15] = tested on: Human immunodeficiency virus; experiment: Antiviral activity against Human immunodeficiency virus harboring reverse transcriptase K101E/G190A double mutant assessed as inhibition of viral replication; assay type: functional, organism-based
Summary of the method: (§5)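 Phenosense cell culture assay against a panel of clinically derived RT mutant viruses in the presence of 10% FBS. IC50 is the compound concentration blocking 50% of viral replication. Each value is the average of two determinations.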

[16] = Plasma clearance in Beagle dog at 2 mg/kg, po and 1 mg/kg, iv; assay type: ADME, organism-based, Canis lupus familiaris; summary of the method: as §3
[17] = tested on: Human immunodeficiency virus; experiment: Antiviral activity against wild type Human immunodeficiency virus assessed as inhibition of viral replication; assay type: functional, organism-based
[18] = tested on: Human immunodeficiency virus; experiment: Antiviral activity against Human immunodeficiency virus harboring reverse transcriptase K103N/Y181C/G190A triple mutant assessed as inhibition of viral replication; assay type: functional, organism-based; summary of the method: as §5
[19] = Solubility of the compound in water at pH 2; assay type: physicochemical
Summary of the method: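 Water solubility of the solid compound measured at pH 2 and at pH 7.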

[20] = tested on: Human immunodeficiency virus; experiment: Antiviral activity against Human immunodeficiency virus harboring reverse transcriptase Y188L mutant assessed as inhibition of viral replication; assay type: functional, organism-based; summary of the method: as §5
[21] = Half life in Beagle dog at 2 mg/kg, po and 1 mg/kg, iv; assay type: ADME, organism-based, Canis lupus familiaris; conditions: in vivo; summary of the method: as §3
[22] = Volume of distribution in Beagle dog at 2 mg/kg, po and 1 mg/kg, iv; assay type: ADME, organism-based, Canis lupus familiaris; conditions: in vivo; summary of the method: as §3
[23] = tested on: Human immunodeficiency virus; experiment: Antiviral activity against Human immunodeficiency virus harboring reverse transcriptase Y181C mutant assessed as inhibition of viral replication; assay type: functional, organism-based; summary of the method: as §5
[24] = tested on: Human immunodeficiency virus; experiment: Antiviral activity against Human immunodeficiency virus harboring reverse transcriptase K103N mutant assessed as inhibition of viral replication; assay type: functional, organism-based; summary of the method: as §5
[25] = Bioavailability in Beagle dog at 2 mg/kg, po and 1 mg/kg, iv; assay type: ADME, organism-based, Canis lupus familiaris; conditions: in vivo; summary of the method: as §3
[26] = tested on: Human immunodeficiency virus; experiment: Antiviral activity against multidrug-resistant Human immunodeficiency virus assessed as inhibition of viral replication; assay type: functional, organism-based; summary of the method: as §5
[27] = tested on: Human immunodeficiency virus; experiment: Antiviral activity against Human immunodeficiency virus harboring reverse transcriptase K103N/P225H double mutant assessed as inhibition of viral replication; assay type: functional, organism-based; summary of the method: as §5
[28] = tested on: Human immunodeficiency virus; experiment: Antiviral activity against Human immunodeficiency virus harboring reverse transcriptase L100l/K103N/P225P/H triple mutant assessed as inhibition of viral replication; assay type: functional, organism-based; summary of the method: as §5
[29] = tested on: Human immunodeficiency virus; experiment: Antiviral activity against Human immunodeficiency virus harboring reverse transcriptase L100l mutant assessed as inhibition of viral replication; assay type: functional, organism-based; summary of the method: as §5
Canis familiaris = experiment: Dose normalised AUC in Beagle dog at 2 mg/kg, po by LC-MS analysis; assay type: ADME, organism-based, Canis lupus familiaris; design: dose 2 mg/kg, route oral; conditions: in vivo; summary of the method: as §3
[30] = tested on: Human immunodeficiency virus; experiment: Antiviral activity against Human immunodeficiency virus harboring reverse transcriptase G190S mutant assessed as inhibition of viral replication; assay type: functional, organism-based; summary of the method: as §5
[31] = tested on: Human immunodeficiency virus; experiment: Antiviral activity against Human immunodeficiency virus harboring reverse transcriptase K101E/Y181C/G190A triple mutant assessed as inhibition of viral replication; assay type: functional, organism-based; summary of the method: as §5
[32] = tested on: Human immunodeficiency virus; experiment: Antiviral activity against Human immunodeficiency virus harboring reverse transcriptase V106A/G190A/F227L triple mutant assessed as inhibition of viral replication; assay type: functional, organism-based; summary of the method: as §5
[33] = tested on: Human immunodeficiency virus; experiment: Antiviral activity against Human immunodeficiency virus harboring reverse transcriptase G190A mutant assessed as inhibition of viral replication; assay type: functional, organism-based; summary of the method: as §5

Compound | Ki [1] | IC95 [2] | Ki [3] | Activity (MT4) | Ki [4] | AUC/dose (Rattus norvegicus) | clearance [5] | bioavailability [8] | Vd [10] | half-life [11] | IC95 [12] | IC95 [13] | IC95 [14] | clearance [16] | solubility [19] | half-life [21] | Vd [22] | further results
N#Cc1cc(Cl)cc(Oc2cc3c(cc2Cl)nnn3Cc2n[nH]c3ncccc23)c1 | > 300 nM | > 833 nM | > 900 nM | Non-toxic | > 300 nM |  |  |  |  |  |  |  |  |  |  |  |  | 
N#Cc1cc(Cl)cc(Oc2c(Cl)ccc3c2nnn3Cc2n[nH]c3nc(N)ccc23)c1 | 0.94 nM | 3 nM | 1.2 nM | Non-toxic | 1.1 nM | 0.02 µM·h | 11.9 mL/min/kg | < 1% | 4.4 L/kg | 4.7 h | 5.8 nM | 36 nM | 37 nM |  |  |  |  | clearance [6]: 2.2 mL/min/kg; Vd [7]: 0.65 L/kg; half-life [9]: 12.8 h
N#Cc1cc(Cl)cc(Oc2c(Cl)ccc3c2nnn3Cc2n[nH]c3ncccc23)c1 | 0.43 nM | 4.3 nM | 0.44 nM | Non-toxic | 0.24 nM | 0.18 µM·h | 14 mL/min/kg | 7.3% | 5.5 L/kg | 4.8 h | 3.8 nM | 23 nM | 18 nM | 1.6 mL/min/kg | < 0.1 µg/mL | 11.3 h | 1.3 L/kg | inhibition [15]: Active; inhibition [17]: Active; inhibition [18]: Active; inhibition [20]: inactive; inhibition [23]: Active; inhibition [24]: Active; bioavailability [25]: 9.5%; inhibition [26]: Active; inhibition [27]: Active; inhibition [28]: Active; inhibition [29]: Active; AUC/dose (Canis familiaris): 0.45 µM·h; inhibition [30]: Active; inhibition [31]: Active; inhibition [32]: inactive; inhibition [33]: Active
N#Cc1cc(Cl)cc(Oc2c(Cl)ccc3c2c(Cl)nn3Cc2n[nH]c3ncccc23)c1 | 28 nM | > 500 nM | 42 nM | Non-toxic | 46 nM |  |  |  |  |  | > 2000 nM | > 5000 nM | > 2000 nM |  |  |  |  | 
N#Cc1cc(Cl)cc(Oc2c(Cl)ccc3c2ncn3Cc2n[nH]c3ncccc23)c1 | 5.3 nM | 23 nM | 3.3 nM | Non-toxic | 2 nM | 0.56 µM·h | 25.6 mL/min/kg | 36% | 3.3 L/kg | 2.4 h | 66 nM | 390 nM | 320 nM | 2.2 mL/min/kg | 10 µg/mL (≈ 23 µM) | 12.8 h | 0.37 L/kg | 
N#Cc1cc(Cl)cc(Oc2cc(NCc3n[nH]c4ncccc34)c(N)cc2Cl)c1 | 3.8 nM | 24 nM | 3.3 nM | Non-toxic | 2.3 nM |  |  |  |  |  | 40 nM |  |  |  |  |  |  | 
